Key:
[1] = Cytotoxicity against human L02 cells by after 48 hrs by MTT assay; assay type: cell-based; settings: L02, 48 h
In short: (§1)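 MTT assay; cell lines obtained from Shanghai Institute of Biological Sciences, CAS. Compounds in DMSO stock (10 g/L), diluted in medium just before use. Cells seeded at 8000/well; compound added 24 h later, in duplicate. After 48 h at 37 °C, 5% CO₂, MTT (5 mg/mL in PBS) added for 4 h. Formazan dissolved in DMSO; absorbance read at 570 nm. IC50 taken as the concentration giving 50% growth inhibition.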

A549 [2] = test: Cytotoxicity against human A549 cells by after 48 hrs by MTT assay; assay type: functional, cell-based; settings: A549, 48 h; in short: as §1
HeLa = test: Cytotoxicity against human HeLa cells by after 48 hrs by MTT assay; assay type: functional, cell-based; in short: as §1
[3] = Cytotoxicity against human QGY7701 cells by after 48 hrs by MTT assay; assay type: functional, cell-based; settings: QGY7701, 48 h; in short: as §1
SW480 = test: Cytotoxicity against human SW480 cells by after 48 hrs by MTT assay; assay type: functional, cell-based; settings: SW480, 48 h; in short: as §1
SGC-7901 = test: Cytotoxicity against human SGC7901 cells by after 48 hrs by MTT assay; assay type: functional, cell-based; settings: SGC-7901, 48 h; in short: as §1
MDA-MB-231 = test: Cytotoxicity against human MDA-MB-231 cells by after 48 hrs by MTT assay; assay type: functional, cell-based; settings: MDA-MB-231, 48 h; in short: as §1
A549 [4] = test: Induction of apoptosis in human A549 cells assessed as viable cells at 1 uM after 48 hrs by annexinV/propidium iodide staining-based flow cytometric analysis ( Rvb = 95.96%); assay type: functional; settings: A549, 48 h, read-out: Activity
A549 [5] = test: Induction of apoptosis in human A549 cells assessed as early apoptotic cells at 1 uM after 48 hrs by annexinV/propidium iodide staining-based flow cytometric analysis ( Rvb = 0.15%); assay type: functional
A549 [6] = test: Induction of apoptosis in human A549 cells assessed as late apoptotic cells at 1 uM after 48 hrs by annexinV/propidium iodide staining-based flow cytometric analysis (reference value: 0.16%); assay type: functional
A549 [7] = test: Induction of apoptosis in human A549 cells assessed as viable cells at 2 uM after 48 hrs by annexinV/propidium iodide staining-based flow cytometric analysis ( Rvb = 95.96%); assay type: functional; settings: A549, 48 h, read-out: Activity
A549 [8] = test: Induction of apoptosis in human A549 cells assessed as early apoptotic cells at 2 uM after 48 hrs by annexinV/propidium iodide staining-based flow cytometric analysis ( Rvb = 0.15%); assay type: functional
A549 [9] = test: Induction of apoptosis in human A549 cells assessed as late apoptotic cells at 2 uM after 48 hrs by annexinV/propidium iodide staining-based flow cytometric analysis (reference value: 0.16%); assay type: functional
A549 [10] = test: Induction of apoptosis in human A549 cells assessed as viable cells at 4 uM after 48 hrs by annexinV/propidium iodide staining-based flow cytometric analysis ( Rvb = 95.96%); assay type: functional; settings: A549, 48 h, read-out: Activity
A549 [11] = test: Induction of apoptosis in human A549 cells assessed as early apoptotic cells at 4 uM after 48 hrs by annexinV/propidium iodide staining-based flow cytometric analysis ( Rvb = 0.15%); assay type: functional
A549 [12] = test: Induction of apoptosis in human A549 cells assessed as late apoptotic cells at 4 uM after 48 hrs by annexinV/propidium iodide staining-based flow cytometric analysis (reference value: 0.16%); assay type: functional
A549 [13] = test: Induction of apoptosis in human A549 cells assessed as viable cells at 8 uM after 48 hrs by annexinV/propidium iodide staining-based flow cytometric analysis ( Rvb = 95.96%); assay type: functional; settings: A549, 48 h, read-out: Activity
A549 [14] = test: Induction of apoptosis in human A549 cells assessed as early apoptotic cells at 8 uM after 48 hrs by annexinV/propidium iodide staining-based flow cytometric analysis ( Rvb = 0.15%); assay type: functional
A549 [15] = test: Induction of apoptosis in human A549 cells assessed as late apoptotic cells at 8 uM after 48 hrs by annexinV/propidium iodide staining-based flow cytometric analysis (reference value: 0.16%); assay type: functional
A549 [16] = test: Induction of apoptosis in human A549 cells assessed as necrotic cells at 2 uM after 48 hrs by annexinV/propidium iodide staining-based flow cytometric analysis (reference value: 3.72%); settings: A549, 48 h
A549 [17] = test: Induction of apoptosis in human A549 cells assessed as necrotic cells at 4 uM after 48 hrs by annexinV/propidium iodide staining-based flow cytometric analysis (reference value: 3.72%); settings: A549, 48 h
A549 [18] = test: Induction of apoptosis in human A549 cells assessed as necrotic cells at 8 uM after 48 hrs by annexinV/propidium iodide staining-based flow cytometric analysis (reference value: 3.72%); settings: A549, 48 h
A549 [19] = test: Induction of apoptosis in human A549 cells after 48 hrs by annexinV/propidium iodide staining-based flow cytometric analysis; assay type: functional, cell-based

Row | Structure (SMILES) | IC50 [1] [µM] | IC50 (A549 [2]) [µM] | IC50 (HeLa) [µM] | IC50 [3] [µM] | IC50 (SW480) [µM] | IC50 (SGC-7901) [µM] | IC50 (MDA-MB-231) [µM] | also measured
1 | C/C(=C\COc1ccc2ccc(=O)oc2c1)C1=CC(=O)C(C)(C)O1 [GEIPARVARIN] | > 300 | 18 | 9.09 | 17.7 | 20.3 | 7.59 | 9.88 | viability at 1 µM (A549 [4]): 90.7%; Activity (A549 [5]): 6.19%; Activity (A549 [6]): 1.32%; viability at 2 µM (A549 [7]): 77%; Activity (A549 [8]): 11.51%; Activity (A549 [9]): 5.25%; viability at 4 µM (A549 [10]): 71.7%; Activity (A549 [11]): 18.87%; Activity (A549 [12]): 4.27%; viability at 8 µM (A549 [13]): 65.3%; Activity (A549 [14]): 25.25%; Activity (A549 [15]): 3.56%; necrotic cells at 2 µM (A549 [16]): 4.26%; necrotic cells at 4 µM (A549 [17]): 5.13%; necrotic cells at 8 µM (A549 [18]): 5.87%
2 | O=c1ccoc2cc(OCc3cn(Cc4ccccc4)nn3)ccc12 | > 300 | > 100 | > 100 | > 100 | 42.9 | > 100 | > 100 | 
3 | O=c1ccoc2cc(OCc3cn(Cc4ccc([N+](=O)[O-])cc4)nn3)ccc12 | > 300 | > 100 | 25.7 | > 100 | 19.3 | > 100 |  | 
4 | O=c1ccoc2cc(OCc3cn(Cc4ccc(Br)cc4)nn3)ccc12 | > 300 | > 100 | > 100 | 96.4 | 37.5 | > 100 | > 100 | 
5 | O=c1ccoc2cc(OCc3cn(Cc4cccc([N+](=O)[O-])c4)nn3)ccc12 | > 300 | 9.45 | 17.3 | 14.1 | > 100 | > 100 | > 100 | viability at 1 µM (A549 [4]): 86.7%; Activity (A549 [5]): 8.07%; Activity (A549 [6]): 3%; viability at 2 µM (A549 [7]): 80.1%; Activity (A549 [8]): 10.87%; Activity (A549 [9]): 3.39%; viability at 4 µM (A549 [10]): 74.7%; Activity (A549 [11]): 13.55%; Activity (A549 [12]): 6.36%; viability at 8 µM (A549 [13]): 70.6%; Activity (A549 [14]): 21.54%; Activity (A549 [15]): 5.68%; necrotic cells at 2 µM (A549 [16]): 5.68%; necrotic cells at 4 µM (A549 [17]): 5.44%; necrotic cells at 8 µM (A549 [18]): 4.16%
6 | Cc1ccc(Cn2cc(COc3ccc4c(=O)ccoc4c3)nn2)cc1 | > 300 | 50.7 | > 100 | 68.5 | 10.4 | > 100 | > 100 | 
7 | CC(C)(C)c1ccc(Cn2cc(COc3ccc4c(=O)ccoc4c3)nn2)cc1 | > 300 | > 100 | 17.6 | > 100 | 28.8 | > 100 | > 100 | 
8 | O=c1ccoc2cc(OCc3cn(Cc4ccccc4F)nn3)ccc12 | > 300 | 10.8 | > 100 | 36.9 | 11.4 | > 100 |  | 
9 | O=c1[nH]cc(F)c(=O)[nH]1 [FLUOROURACIL] | 46.6 |  |  |  |  | 6.04 |  | 
10 | O=c1ccoc2cc(OCc3cn(Cc4ccc(F)cc4)nn3)ccc12 | > 300 | > 100 | 12 | 14.4 | 11.2 | > 100 | > 100 | 
11 | Cc1cccc(Cn2cc(COc3ccc4c(=O)ccoc4c3)nn2)c1 | > 300 | 20.3 | > 100 | 22.4 | 11.7 | > 100 | 16 | 
12 | O=c1ccoc2cc(OCc3cn(Cc4ccccc4Cl)nn3)ccc12 | > 300 | > 100 | > 100 | 19.7 | 23.5 | > 100 |  | 
13 | O=c1ccoc2cc(OCc3cn(Cc4ccc(Cl)cc4)nn3)ccc12 | > 300 | > 100 | 37.6 | 41.7 | > 100 | > 100 | > 100 | 
14 | C#CCOc1ccc2c(=O)ccoc2c1 | > 300 | > 100 | 64.7 | 58.5 | > 100 | > 100 | > 100 | 
15 | N#Cc1cccc(Cn2cc(COc3ccc4c(=O)ccoc4c3)nn2)c1 | > 300 | 14.3 | > 100 | 24.4 | > 100 | > 100 | > 100 | 
16 | N#Cc1ccc(Cn2cc(COc3ccc4c(=O)ccoc4c3)nn2)cc1 | > 300 | > 100 | > 100 | > 100 | > 100 | > 100 | > 100 | 
17 | O=c1ccoc2cc(OCc3cn(Cc4cccc(Br)c4)nn3)ccc12 | > 300 | > 100 | > 100 | 17.6 | > 100 | > 100 | > 100 | 
18 | O=c1ccoc2cc(OCc3cn(Cc4ccc(Cl)cc4Cl)nn3)ccc12 | > 300 | 5.26 | 80.6 | 13.3 | > 100 | > 100 | > 100 | viability at 1 µM (A549 [4]): 88.4%; Activity (A549 [5]): 7.13%; Activity (A549 [6]): 2.31%; viability at 2 µM (A549 [7]): 76.4%; Activity (A549 [8]): 17.62%; Activity (A549 [9]): 3.56%; viability at 4 µM (A549 [10]): 65.8%; Activity (A549 [11]): 28.45%; Activity (A549 [12]): 3.55%; viability at 8 µM (A549 [13]): 65.3%; Activity (A549 [14]): 29.73%; Activity (A549 [15]): 3.33%; Activity (A549 [19]): Dose-dependent effect; necrotic cells at 2 µM (A549 [16]): 2.42%; necrotic cells at 4 µM (A549 [17]): 2.19%; necrotic cells at 8 µM (A549 [18]): 1.64%
19 | O=c1ccoc2cc(OCc3cn(Cc4cccc(F)c4)nn3)ccc12 | > 300 | > 100 | 7.55 | > 100 | > 100 | > 100 | > 100 | 
20 | O=c1ccoc2cc(OCc3cn(Cc4ccccc4Br)nn3)ccc12 | > 300 | > 100 | 14.5 | > 100 | > 100 | > 100 | > 100 | 
21 | COc1ccc(Cn2cc(COc3ccc4c(=O)ccoc4c3)nn2)cc1 | > 300 | 16.5 | 14.4 | 56.6 | 20.4 | > 100 | > 100 | 
22 | O=c1ccoc2cc(OCc3cn(Cc4cccc(Cl)c4)nn3)ccc12 | > 300 | 13.7 | > 100 | 28.4 | 12.9 | > 100 | > 100 | 
23 | Cc1ccccc1Cn1cc(COc2ccc3c(=O)ccoc3c2)nn1 | > 300 | > 100 | 15.3 | > 100 | > 100 | > 100 | > 100 | 

Source: ChEMBL document CHEMBL2034938, “Convenient synthesis of novel geiparvarin analogs with potential anti-cancer activity via click chemistry” (Eur J Med Chem, 2012)
